In ChEMBL document CHEMBL1124865, “Synthesis and biological evaluation of a series of parenteral 3'-quaternary ammonium cephalosporins” (J Med Chem, 1990):
Converted amounts (≈) assume the structure as drawn.

Assays:
[1] = Terminal half life in Rhesus […] the dose of 30 mg/kg.; assay type: ADME, organism-based, Macaca mulatta; parameters: dose 30 mg/kg; settings: rhesus monkey
Summary of the method: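 Male rhesus monkeys, 4 per compound, given a single intravenous dose of 30 mg/kg. […] Plasma and urine antibiotic levels measured by microbiological assay. Terminal half-life reported in min.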

Enterobacter cloacae [2] = assay: (§1) Antibacterial activity against Enterobacter cloacae 265A; assay type: functional
Monkey = assay: Percent of dose in Rhesus monkeys urine at the dose of 30 mg/kg.; assay type: functional, Cercopithecidae
Summary of the method: (§2)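 Male rhesus monkeys dosed intravenously at 30 mg/kg. Plasma sampled from 0.08–0.1 h up to 6–8 h; urine collected over 0–6/8 and 6/8–24 h. Samples measured by microbiological assay.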

Pseudomonas aeruginosa [3] = assay: Antibacterial activity against Pseudomonas aeruginosa X528; assay type: functional
Cavia porcellus [4] = species on record: Cavia porcellus; assay: In vitro relative anticholinergic potential in isolated guinea pig trachea; assay type: functional
Summary of the method: (§3)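 Guinea pig trachea in Krebs' solution at 37.5 °C, 95% O2/5% CO2, pH 7.4, 2 g resting tension. Cumulative carbachol log dose-response curve (3-fold steps) run before and 30 min after adding antagonist at 1 mM. […] Tukey test on log2 dose ratios.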

Serratia marcescens = assay: Antibacterial activity against Serratia marcescens SE3; assay type: functional
Pseudomonas aeruginosa [5] = assay: Antibacterial activity against Pseudomonas aeruginosa PS18; assay type: functional
Klebsiella pneumoniae [6] = assay: microbe, parasite or virus in culture; assay type: functional; settings: Klebsiella pneumoniae; read-out: MIC
Enterococcus faecium = assay: Antibacterial activity against Enterococcus faecium; assay type: functional; settings: Enterococcus faecium; read-out: MIC
Escherichia coli [7] = assay: Antibacterial activity against Escherichia coli EC14; assay type: functional
Streptococcus pyogenes [8] = assay: Antibacterial activity against Streptococcus pyogenes
Staphylococcus aureus [9] = assay: Antibacterial activity against penicillin G resistance Staphylococcus aureus; assay type: functional
Klebsiella pneumoniae [10] = assay: Antibacterial activity against Klebsiella pneumoniae X26; assay type: functional
Staphylococcus aureus [11] = assay: Antibacterial activity against penicillin G susceptible Staphylococcus aureus; assay type: functional
Enterobacter cloacae [12] = assay: Antibacterial activity against Enterobacter cloacae EB5; assay type: functional
Escherichia coli [13] = assay: Antibacterial activity against Escherichia coli TEM; assay type: functional
Streptococcus pneumoniae = assay: Antibacterial activity against Streptococcus pneumoniae; assay type: functional
Bacteria = assay: as §1
Enterobacter cloacae [14] = assay: In vitro relative hydrolysis rate against Enterobacter Ia; assay type: functional
Summary of the method: (§4)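 Spectrophotometric hydrolysis at 265 nm, substrate exposed to partially purified cell-free β-lactamase preparations; rate expressed as percentage of the cephaloridine rate.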

[15] = In vitro dose required for anticholinergic activity in isolated guinea pig trachea; assay type: functional
Staphylococcus aureus [16] = assay: (§5) In vivo efficacy against Staphylococcus aureus infected mice treated at 1 hr and 5 hr post infection; assay type: functional; settings: Staphylococcus aureus; read-out: ED50
Staphylococcus aureus [17] = assay: In vitro relative hydrolysis rate against Staphylococcus aureus; assay type: functional; summary of the method: as §4
Canis familiaris [18] = assay: Percent of dose in dogs urine at the dose of 30 mg/kg.; assay type: functional, Canis lupus familiaris
Summary of the method: (§6)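 Overnight-fasted female mongrel dogs with a Foley bladder catheter; bolus into the cephalic vein. Plasma and urine collected before dosing and over 24 h after. Antibacterial activity measured by microbiological assay.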

Pseudomonas aeruginosa [19] = assay: In vivo efficacy against Pseudomonas aeruginosa infections in mice; assay type: functional; settings: Pseudomonas aeruginosa; read-out: MIC
Streptococcus pyogenes [20] = assay: Antibacterial activity against Streptococcus pyogenes; assay type: functional
Staphylococcus aureus [21] = assay: In vivo efficacy against Staphylococcus aureus infections in mice; assay type: functional; settings: Staphylococcus aureus; read-out: MIC
Pseudomonas aeruginosa [22] = assay: In vitro relative hydrolysis rate against Pseudomonas Id; assay type: functional; summary of the method: as §4
Escherichia coli [23] = assay: In vivo efficacy against Escherichia coli infections in mice; assay type: functional; settings: Escherichia coli; read-out: MIC
Pseudomonas aeruginosa [24] = assay: (§7) In vivo efficacy against Pseudomonas aeruginosa infected mice treated at 1 hr and 5 hr post infection; assay type: functional; settings: Pseudomonas aeruginosa; read-out: ED50
[25] = Terminal half life in dogs at the dose of 30 mg/kg.; assay type: ADME, organism-based, Canis lupus familiaris; parameters: dose 30 mg/kg; settings: dog, in vivo; summary of the method: as §6
Canis familiaris [26] = assay: Percent of dose in dogs urine at the dose of 15 mg/kg.; assay type: functional, Canis lupus familiaris; summary of the method: as §6
Klebsiella pneumoniae [27] = assay: In vitro relative hydrolysis rate against Klebsiella IV; assay type: functional; summary of the method: as §4
Cavia porcellus [28] = species on record: Cavia porcellus; assay: In vitro relative anticholinergic activity in isolated guinea pig trachea; assay type: functional; settings: read-out: pA2 (converted); summary of the method: as §3
[29] = Terminal half life in dogs at the dose of 15 mg/kg.; assay type: ADME, organism-based, Canis lupus familiaris; parameters: dose 15 mg/kg; settings: dog, in vivo; summary of the method: as §6
Escherichia coli [30] = assay: (§8) In vivo efficacy against Escherichia coli infected mice treated at 1 hr and 5 hr post infection; assay type: functional; settings: Escherichia coli; read-out: ED50
Escherichia coli [31] = assay: In vitro relative hydrolysis rate against Escherichia coli IIIa; assay type: functional; summary of the method: as §4
Mus musculus [32] = assay: as §7; assay type: functional
Summary of the method: (§9)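 Mice given lethal experimental infections, with treatment at 1 and 5 h postinfection; ED50 expressed as mg/kg × 2.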

Mus musculus [33] = assay: as §5; assay type: functional; summary of the method: as §9
Mus musculus [34] = assay: as §8; assay type: functional; summary of the method: as §9
[35] = Terminal half life in Rhesus monkeys at the dose of 30 mg/kg.; assay type: ADME, organism-based, Macaca mulatta; parameters: dose 30 mg/kg; settings: rhesus monkey, in vivo; summary of the method: as §2
[36] = Terminal half life in dogs at the dose of 20 mg/kg.; assay type: ADME, organism-based, Canis lupus familiaris; parameters: dose 20 mg/kg; settings: dog, in vivo; summary of the method: as §6
[37] = Terminal half life in dogs at the dose of 10 mg/kg.; assay type: ADME, organism-based, Canis lupus familiaris; parameters: dose 10 mg/kg; settings: dog, in vivo; summary of the method: as §6
[38] = Enterobacter cloacae, read-out: MIC
[39] = Pseudomonas aeruginosa, read-out: MIC
[40] = Serratia marcescens, read-out: MIC
[41] = Escherichia coli, read-out: MIC
[42] = Staphylococcus aureus, read-out: MIC
[43] = Klebsiella pneumoniae, read-out: MIC
[44] = Streptococcus pneumoniae, read-out: MIC
[45] = Streptococcus pyogenes, read-out: MIC

SMILES | MIC (Enterobacter cloacae [2]; [38]) [µg/mL] | Dose (Monkey) [%] | MIC (Pseudomonas aeruginosa [3]; [39]) [µg/mL] | RAP (Cavia porcellus [4]) | MIC (Serratia marcescens; [40]) [µg/mL] | MIC (Pseudomonas aeruginosa [5]; [39]) [µg/mL] | MIC (Klebsiella pneumoniae [6]) [µg/mL] | MIC (Enterococcus faecium) [µg/mL] | MIC (Escherichia coli [7]; [41]) [µg/mL] | MIC (Staphylococcus aureus [9]; [42]) [µg/mL] | MIC (Klebsiella pneumoniae [10]; [43]) [µg/mL] | MIC (Staphylococcus aureus [11]; [42]) [µg/mL] | MIC (Enterobacter cloacae [12]; [38]) [µg/mL] | MIC (Escherichia coli [13]; [41]) [µg/mL] | MIC (Streptococcus pneumoniae; [44]) [µg/mL] | MIC (Streptococcus pyogenes [20]; [45]) [µg/mL] | further results
CC(C)(O/N=C(\C(=O)N[C@@H]1C(=O)N2C(C(=O)[O-])=C(C[n+]3ccccc3)CS[C@H]12)c1csc(N)n1)C(=O)O [CEFTAZIDIME] | 64 (≈ 117 µM) | 64 | 2 (≈ 3.66 µM) | 1 | 0.5 (≈ 0.915 µM) | 4 (≈ 7.32 µM) | 1 (≈ 1.83 µM) | > 128 | – | – | – | – | – | – | – | – | half-life [1]: 0.933 h
CO/N=C(\C(=O)N[C@@H]1C(=O)N2C(C(=O)[O-])=C(C[n+]3cccc4ncccc43)CS[C@H]12)c1csc(N)n1 | 8 (≈ 15.2 µM) | – | 4 (≈ 7.61 µM) | – | 0.5 (≈ 0.951 µM) | 8 (≈ 15.2 µM) | 4 (≈ 7.61 µM) | > 128 | 0.06 (≈ 0.114 µM) | 4 (≈ 7.61 µM) | 0.06 (≈ 0.114 µM) | 2 (≈ 3.81 µM) | 0.25 (≈ 0.476 µM) | 0.125 (≈ 0.238 µM) | 0.06 (≈ 0.114 µM) | – | MIC (Streptococcus pyogenes [8]): 0.03 µg/mL (≈ 0.0571 µM)
CO/N=C(\C(=O)N[C@@H]1C(=O)N2C(C(=O)[O-])=C(C[n+]3cccc(CC(=O)O)c3)CS[C@H]12)c1csc(N)n1 (stereo in doubt; 17) | – | – | – | – | – | – | – | – | – | – | – | – | – | – | – | – | MIC (Bacteria): 32 µg/mL (≈ 60.1 µM)
CO/N=C(\C(=O)N[C@@H]1C(=O)N2C(C(=O)[O-])=C(C[n+]3ccc4sccc4c3)CS[C@H]12)c1csc(N)n1 | 4 (≈ 7.54 µM) | – | 2 (≈ 3.77 µM) | 100 | 0.125 (≈ 0.236 µM) | 4 (≈ 7.54 µM) | 2 (≈ 3.77 µM) | > 128 | 0.015 (≈ 0.0283 µM) | 2 (≈ 3.77 µM) | 0.015 (≈ 0.0283 µM) | 1 (≈ 1.88 µM) | 0.06 (≈ 0.113 µM) | 0.03 (≈ 0.0565 µM) | 0.015 (≈ 0.0283 µM) | < 0.008 | Hydrolysis rate (Enterobacter cloacae [14]): 0.6; Dose ratio [15]: 23.67; ED50 (Staphylococcus aureus [16]): 0.4 mg/kg; Hydrolysis rate (Staphylococcus aureus [17]): 7.8; Dose (Canis familiaris [18]): 58%; MIC (Pseudomonas aeruginosa [19]): 2 µg/mL (≈ 3.77 µM); MIC (Staphylococcus aureus [21]): 1 µg/mL (≈ 1.88 µM); Hydrolysis rate (Pseudomonas aeruginosa [22]): 0.3; MIC (Escherichia coli [23]): < 0.008 µg/mL; ED50 (Pseudomonas aeruginosa [24]): 6.3 mg/kg; half-life [25]: 1.5 h; Dose (Canis familiaris [26]): 55%; Hydrolysis rate (Klebsiella pneumoniae [27]): 3.4; Kb (Cavia porcellus [28]): 43.7 µM; half-life [29]: 1.75 h; ED50 (Escherichia coli [30]): 0.02 mg/kg; Hydrolysis rate (Escherichia coli [31]): 0.3
CO/N=C(\C(=O)N[C@@H]1C(=O)N2C(C(=O)[O-])=C(C[n+]3cccc(CC(=O)O)c3)CS[C@H]12)c1csc(N)n1 (stereo in doubt; 6) | – | – | – | – | – | – | – | – | – | – | – | – | – | – | – | – | MIC (Enterobacter cloacae [2]): >128 µg/mL; MIC (Escherichia coli [7]): 0.015 µg/mL (≈ 0.0282 µM); ED50 (Mus musculus [32]): > 50 mg/kg; MIC (Staphylococcus aureus [9]): 4 µg/mL (≈ 7.51 µM); ED50 (Mus musculus [33]): 7.8 mg/kg; MIC (Streptococcus pyogenes [20]): 0.015 µg/mL (≈ 0.0282 µM); MIC (Pseudomonas aeruginosa [3]): 8 µg/mL (≈ 15 µM); MIC (Klebsiella pneumoniae [10]): 0.015 µg/mL (≈ 0.0282 µM); MIC (Staphylococcus aureus [11]): 4 µg/mL (≈ 7.51 µM); ED50 (Mus musculus [34]): 0.13 mg/kg; MIC (Serratia marcescens): 0.25 µg/mL (≈ 0.469 µM); MIC (Enterobacter cloacae [12]): 0.5 µg/mL (≈ 0.939 µM); MIC (Escherichia coli [13]): 0.03 µg/mL (≈ 0.0563 µM); MIC (Streptococcus pneumoniae): 0.015 µg/mL (≈ 0.0282 µM); MIC (Pseudomonas aeruginosa [5]): 32 µg/mL (≈ 60.1 µM)
CO/N=C(\C(=O)N[C@@H]1C(=O)N2C(C(=O)[O-])=C(C[n+]3cccc4c3CCC4)CS[C@H]12)c1csc(N)n1 [CEFPIROME] | 0.5 (≈ 0.972 µM) | 61 | 2 (≈ 3.89 µM) | 4 | 0.125 (≈ 0.243 µM) | 8 (≈ 15.5 µM) | 4 (≈ 7.77 µM) | 8 (≈ 15.5 µM) | 0.015 (≈ 0.0291 µM) | 1 (≈ 1.94 µM) | 0.015 (≈ 0.0291 µM) | 1 (≈ 1.94 µM) | 0.06 (≈ 0.117 µM) | 0.03 (≈ 0.0583 µM) | 0.015 (≈ 0.0291 µM) | 0.008 (≈ 0.0155 µM) | Dose ratio [15]: 1.76; half-life [35]: 1.13 h
CO/N=C(\C(=O)N[C@@H]1C(=O)N2C(C(=O)[O-])=C(C[n+]3ccc4ncn(C)c4c3)CS[C@H]12)c1csc(N)n1 | 8 (≈ 15.1 µM) | 52 | 2 (≈ 3.78 µM) | 1 | 0.125 (≈ 0.236 µM) | 8 (≈ 15.1 µM) | 8 (≈ 15.1 µM) | 128 (≈ 242 µM) | – | 2 (≈ 3.78 µM) | – | 2 (≈ 3.78 µM) | 0.125 (≈ 0.236 µM) | – | – | 0.008 (≈ 0.0151 µM) | half-life [35]: 1.08 h; half-life [36]: 1.17 h; half-life [37]: 1.27 h
